These results are taken from PMC7611355 (Bioconjugate chemistry, 2020).

For data set [1] the following is noted: cited from earlier work.
Data set [2] in a line: Shelf life at room temperature. Conditions: solid; measured by NMR, MS, and elemental analysis. The format is physicochemical.
Data set [3] can be described thus: Dynamic PET-CT imaging, ROI pharmacokinetics in healthy mice. The format is in vivo, BALB/c mice.
Data set [4] in a line: In vitro calcium mineral binding: mean across non-HAp calcium minerals. The note with it: saline, room temperature, 1 h. The procedure, abridged: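 Each calcium salt (carbonate, dibasic phosphate, pyrophosphate, β-tricalcium phosphate, oxalate; 1 mg) was suspended in saline (1 mL). Radiotracer (~700 kBq) was added and shaken for 1 h at room temperature. After centrifuging at 9677 g for 5 min, supernatant and pellet activities were counted separately.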

The nature of data set [5]: In vitro calcium mineral binding: hydroxyapatite. In outline:
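Hydroxyapatite (1 mg) was suspended in saline (1 mL). For blocking, the suspension was preincubated overnight with unlabelled agent: pamidronate (27.9 mg, 100 µmol), alendronate or sodium fluoride, matched to each tracer. Radiotracer (~700 kBq) was added and shaken for 1 h at room temperature. After centrifuging at 9677 g for 5 min, supernatant and pellet activities were counted.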

A short description of data set [6]: Ex vivo biodistribution by gamma counting. The format is in vivo, BALB/c mice. Conditions: 120 min postinjection. The procedure, abridged: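 Female BALB/c mice (6-8 weeks, 17-20 g; 5 per tracer) were anaesthetised with isoflurane (2-3% in oxygen) and the radiotracer (100 ± 15 µL, 2.2-16.2 MBq) was injected via a tail-vein cannula. After a 1 h PET scan the mice recovered and were culled at 2 h postinjection. Organs were harvested, weighed and gamma-counted against standards prepared from the injected material, giving %ID/g.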

In the case of `NCCC(O)(P(=O)(O)O)P(=O)(O)O` [Pamidronate, pamidronate disodium dihydrate], the “pKa (amine)” value in data set [1] is reported as 10.40-13.06. In addition, in data set [2], the “shelf life at room temperature” value is given as “at least 4485 days”.

`[18F-].[Na+]` [[^18F]NaF]: in data set [3] (heart ROI as proxy for blood), the “area under the curve from 3-59 min (AUC3-59)” value is given as 122.3 ± 5.1 %ID min mL^-1. Also, the “knee uptake (ROI image analysis)” value in data set [3] (mice, i.v., at 60 min postinjection) was 54.5 ± 5.1 %ID mL^-1. In addition, the “mean binding across non-HAp minerals” value in data set [4] came out at 8.4 ± 4.6%. Besides, the “mean binding to HAp” value in data set [5] (saline, room temperature, 1 h, non-blocked) came to 88.4 ± 4.6%. In addition, the “mean blocked binding to HAp” value in data set [5] (salt preincubated with excess unlabeled BP or fluoride) came out at 2.2 ± 0.2%. In data set [6], this molecule returned a femur uptake of 47.1 ± 8.3 %ID/g.
